Screens as filed in PubChem.
A selection: hits, their analogues and other compounds. The true share with any hit is near 3.5%.
RGS4 act: potentiators or activators of RGS4; HEK293 M3R/inducible RGS4, carbachol calcium flux Fluo4; hits give low values; B-score at 10 µM; 310,000 tested, 0.92% active; AID 463111;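 active = B-score of the integrated calcium signal more than 4 SD below the library mean, with starting fluorescence not abnormally high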;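 also: negative B-score means reduced calcium response which marks RGS4 activation or potentiation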
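System: HEK293 FlpIn-TREx cells, stable M3R, doxycycline-inducible RGS4. Timing: overnight RGS4 induction, 30 min dye load 37 °C, 20 min compound RT. Also added: carbachol, ECmax concentration. Measured by: Fluo4 fluorescence kinetic imaging of calcium. Evaluation: integrated calcium ratio converted to B score.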
MrgX1 ag: human MrgX1 receptor agonism, primary screen; Q96LB2; MrgX1-HEK293 cells, Fluo-4 calcium fluorescence, agonist mode; hits give high values; B-score at 10 µM; 310,000 tested, 0.44% active; AID 588627;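 active = calcium response B-score plate-corrected fluorescence ratio at least 3 library SD, with starting fluorescence B-score inside 5 SD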
Target sequence (Q96LB2 whole entry, looked up): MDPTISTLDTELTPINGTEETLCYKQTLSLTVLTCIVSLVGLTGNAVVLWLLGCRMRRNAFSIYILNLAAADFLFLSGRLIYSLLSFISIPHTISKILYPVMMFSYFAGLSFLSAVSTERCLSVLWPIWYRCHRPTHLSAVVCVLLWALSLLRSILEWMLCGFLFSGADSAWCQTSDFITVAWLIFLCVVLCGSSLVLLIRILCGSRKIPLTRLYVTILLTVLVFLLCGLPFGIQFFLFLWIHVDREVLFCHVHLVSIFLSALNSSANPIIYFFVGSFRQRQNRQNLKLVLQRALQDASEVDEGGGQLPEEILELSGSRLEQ
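Material – MrgX1-expressing HEK293 cells · Input – 15,000 cells seeded per well · Dosing – compound as first of three additions · Times – overnight seeding, then 1 h dark dye loading · Measured by – kinetic Fluo-4 NW fluorescence of intracellular calcium · Read-out – B-scored fluorescence response ratio · Benchmarks – positive and negative control wells on each plate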
MrgX1 PAM: allosterically activates human MrgX1 receptor signaling | MrgX1-HEK293, Fluo-4 calcium flux, FDSS; hits give high values | Q96LB2 | 310,000 tested, 0.63% active | B-score at 10 µM;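 active = plate-corrected calcium response at least 3 library SD above typical, normal starting fluorescence, not activating the receptor alone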;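 also: compound read alongside a low EC10 to EC30 dose of BAM8-22 agonist; peak minus trough fluorescence over baseline measured at the second addition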
RGS4 block: inhibitors of human RGS4; P49798; HEK293 M3R/RGS4 inducible, Fluo-4 calcium flux; hits give high values; triggered by carbachol at its EC20; B-score at 10 µM; 310,000 tested, 0.45% active;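 active = B-score, a plate-corrected calcium signal, over three deviations above library mean, with baseline fluorescence within five deviations of library mean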;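 also: RGS4 expression induced by doxycycline in cells with stable M3 receptor; B-score is computed from the integrated fluorescence ratio over baseline after carbachol; higher B-score means a larger calcium signal and so more RGS4 inhibition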
Target sequence (P49798 whole entry, looked up): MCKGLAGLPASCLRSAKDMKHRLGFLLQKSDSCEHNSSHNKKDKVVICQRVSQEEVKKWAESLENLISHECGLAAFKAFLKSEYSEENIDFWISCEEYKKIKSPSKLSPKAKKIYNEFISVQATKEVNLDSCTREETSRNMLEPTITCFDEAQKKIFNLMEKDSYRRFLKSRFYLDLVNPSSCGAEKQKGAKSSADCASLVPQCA
MrgX1 antagonist: human MrgX1 receptor antagonism, primary screen | Q96LB2 | MRGX1-HEK293 calcium flux, Fluo-4, BAM8-22 antagonism; hits give low values | B-score at 10 µM | 310,000 tested, 1.3% active;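 active = calcium-response B-score plate-corrected more than 3 library SD below zero, starting fluorescence within 5 deviations, no agonist response on first addition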;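 also: peak minus trough fluorescence over baseline after final BAM8-22 challenge near maximal dose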
RGS4 block valid: validation of RGS4 inhibitors | shares compounds with RGS4 block | HEK293 M3R/RGS4, carbachol calcium Fluo-4 fluorescence; carbachol added at its EC20; 0 = buffer wells, 100 = carbachol control | calcium response, % at 10 µM | 1,700 tested, 65% active;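 active = duplicate-averaged calcium response above the buffer-only control mean plus 5 SD of those controls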;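 also: integrated fluorescence ratio F max minus min over baseline F0; higher response in RGS4-induced cells means RGS4 inhibition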
RGS4 uninduced: counter-screen for RGS4 inhibitors: effect in non-induced cells; shares compounds with RGS4 block; HEK293 M3R non-induced, carbachol calcium Fluo-4; submaximal (EC20) carbachol stimulus; buffer wells 0%, carbachol control wells 100%; activity (percent), % at 10 µM; 1,900 tested, 20% active; call rule not given here;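 also: RGS4 induction absent so cells express M3R without RGS4; higher means more calcium signal and flags a non-specific hit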
M3R basal Ca ctr: second RGS4 inhibitor counter-screen in uninduced cells lacking carbachol; AID 493001; shares compounds with RGS4 block; calcium response (agonist-mode artifact), % at 10 µM; 1,900 tested, 22% active; HEK293 M3R/RGS4 non-induced, Fluo-4 calcium, no carbachol; normalised: buffer wells 0%, carbachol wells 100%;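 active = duplicate-averaged calcium rise in uninduced cells above buffer wells' mean plus 5 SD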
MrgX1 ag confirm: reconfirmed activator of human MrgX1 receptor signaling. MrgX1-HEK293, Fluo-4 calcium fluorescence, FDSS. 600 tested, 78% active. shares compounds with MrgX1 ag. activation, % at 10 µM;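 active = calcium signal rise, corrected for plate position, at least 3 library SD high, with starting brightness within 5 such deviations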
HEK293 Ca flux: activity in parental HEK293 cells lacking MrgX1. shares compounds with MrgX1 antagonist. Fluo-4 calcium fluorescence, FDSS. fluorescence ratio F(max-min)/F0 at 10 µM. 4,000 tested, 2% active. AID 624111;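 active = duplicate-averaged calcium fluorescence ratio at least three times the standard deviation of buffer wells, a nonspecific response in parental cells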
HEK293 Ca counter: activity in parental HEK293 cells without MrgX1. shares compounds with MrgX1 antagonist. fluorescence ratio F(max-min)/F0 at 10 µM. parental HEK293 calcium flux, Fluo-4 fluorescence ratio; hits give high values. AID 624114. 4,000 tested, 0.4% active;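 active = calcium fluorescence ratio, averaged over duplicates, at least 3 SD of the buffer-well ratio, meaning a nonspecific response in receptor-free cells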;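 also: untransfected parental HEK293 lacking MrgX1 used as counterscreen for MrgX1 allosteric activators; fluorescence change taken during the second addition on a kinetic imager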
HEK293 Ca cntr2: MrgX1 activator counter-screen hit in parental HEK293 cells; fluorescence ratio F(max-min)/F0 at 10 µM; AID 624115; Fluo-4 calcium fluorescence (FDSS); hits give high values; shares compounds with MrgX1 antagonist; 4,000 tested, 8.7% active;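 active = calcium fluorescence ratio at least three times the spread of buffer wells, meaning a non-specific response in parental cells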
* hit, by the source's call; i = inactive; . = no result shown.

SMILES | RGS4 act | MrgX1 ag | MrgX1 PAM | RGS4 block | MrgX1 antagonist | RGS4 block valid | RGS4 uninduced | M3R basal Ca ctr | others
O=C1/C(=C\c2ccncc2)N2CCC1CC2 | i | i | i | i | i | . | . | .
O=C(N/N=C\C1C(=O)NC(=S)N(c2ccccc2)C1=O)c1ccc(O)cc1 (stereo not drawn) | i | i | i | i | i | . | . | .
CN1CCCN(c2ccc([N+](=O)[O-])nc2)CC1 | i | i | i | i | i | . | . | .
CN1CCN(c2ccc3c(c2)S(=O)(=O)c2ccccc2C3=O)CC1 | i | 28* | i | i | i | . | . | . | MrgX1 ag confirm=i;HEK293 Ca flux=i;HEK293 Ca counter=i;HEK293 Ca cntr2=51*
CN1/C(=C\C=C\C2=[N+](C)c3ccc4ccccc4c3C2(C)C)C(C)(C)c2ccccc21 | . | i | i | . | i | . | . | .
CC1(C)CSC(=NCc2ccccc2)N1 | i | 164* | i | i | i | . | . | . | MrgX1 ag confirm=677%*;HEK293 Ca flux=i;HEK293 Ca counter=i;HEK293 Ca cntr2=129*
Cc1ccc(N2C(=O)NC(=O)/C(=C\C=C\c3ccco3)C2=O)cc1C | i | i | i | 22* | i | 28%* | 32%* | 40%*
Cc1cccc(N2C(=O)NC(=O)/C(=C\C=C\c3ccco3)C2=O)c1 | i | 57* | i | 17* | i | 49%* | 64%* | 88%*
O=C1NC(=O)N(c2ccccc2)C(=O)/C1=C/C=C/c1ccco1 | i | i | i | i | i | . | . | .
O=C(C[N+]12CCN(CC1)CC2)NCCc1ccc(Cl)cc1Cl | i | i | i | i | i | . | . | .
O=C1CCCN1CC#CCN1CCCC1 | i | 52* | i | i | i | . | . | . | MrgX1 ag confirm=226%*;HEK293 Ca flux=i;HEK293 Ca counter=i;HEK293 Ca cntr2=49*
CN1C(=O)NC(=O)/C(=C\C=C\c2ccccc2[N+](=O)[O-])C1=O | i | i | i | 6.6* | i | 16%* | i | 10%*
COc1ccc(OC)c(N2C(=O)NC(=O)/C(=C/c3ccc([N+](=O)[O-])s3)C2=O)c1 | i | i | i | 5.8* | i | 15%* | i | i
CC(C)CCn1c(=O)c(C(=O)Nc2ccccc2S(N)(=O)=O)c(O)c2ccccc21 | i | i | i | i | i | . | . | .
COc1ccc(C2CC(c3c(O)n(CCc4ccccc4)c(=O)[nH]c3=O)=NN2)cc1OC (stereo not drawn) | i | i | i | 8.1* | i | i | i | i
O=C1NC(=O)N(Cc2ccccc2)C(=O)/C1=C\C=C\c1ccco1 | i | 28* | i | 5.5* | i | 19%* | i | 15%*
C=CCN1C(=O)NC(=O)/C(=C/C=C/c2ccccc2)C1=O | i | . | . | 5.3* | . | 26%* | i | 18%*
CCCc1[nH]nc2c1C1(C(=O)N(CC(N)=O)c3ccccc31)C(C(=O)OC)=C(N)O2 (stereo not drawn) | i | i | i | i | i | i | i | i
CNc1cc(Cl)c2nonc2c1[N+](=O)[O-] | i | . | . | 17* | . | 54%* | i | i
CC(C)(C)c1ccc(O)c(N=Cc2c(O)ccc3ccccc23)c1 | i | 56* | i | i | i | . | . | . | MrgX1 ag confirm=115%*;HEK293 Ca flux=i;HEK293 Ca counter=i;HEK293 Ca cntr2=46*
CN1C(=O)C(=Cc2ccc(Sc3ccccc3)o2)C(=O)N(C)C1=O | i | i | i | 27* | i | 23%* | i | 210%*
CCC1C(C#N)=C(N)Oc2c1c(=O)oc1ccccc21 (stereo not drawn) | i | i | i | i | i | . | . | .
CC(C)COC(=O)c1ccccc1C(=O)OCC(C)C | i | i | i | i | i | . | . | .
O=[N+]([O-])c1ccc(N2CCCC2)c2ncccc12 | i | i | i | i | i | . | . | .
O=C1NC(=O)N(c2ccc3c(c2)OCO3)C(=O)/C1=C/c1ccsc1 | i | i | i | i | i | . | . | .
SMILES | RGS4 act | MrgX1 ag | MrgX1 PAM | RGS4 block | MrgX1 antagonist | RGS4 block valid | RGS4 uninduced | M3R basal Ca ctr | others
COC(=O)C(O)(c1ccc(NC(=S)NC(=O)c2ccc(Cl)cc2Cl)c(C)c1)C(F)(F)F (stereo not drawn) | i | i | i | i | i | . | . | .
COc1cc2c(cc1/C=C/[N+](=O)[O-])OCO2 | i | . | . | 12* | . | 36%* | 43%* | 74%*
CCCNC(=O)c1c(N)n(CC2CCCO2)c2nc3ccccc3nc12 (stereo not drawn) | i | i | i | i | i | . | . | .
O=C(/C=C/c1ccc(F)cc1)NC(=S)N1C[C@H]2C[C@H](C1)c1cccc(=O)n1C2 | i | i | i | i | i | . | . | .
O=C(c1cccn2c(=O)c3cc(Br)ccc3nc12)N1CCC2(CC1)OCCO2 | i | i | i | i | i | . | . | .
CCOC(=O)C1=C(N)OC2=C(C(=O)CCC2)[C@]12C(=O)N(CC(N)=O)c1ccccc12 | i | i | i | i | i | . | . | .
CNc1ccc2oc(C[C@H]3O[C@@]4(CC[C@H]3C)O[C@H]([C@H](C)C(=O)c3ccc[nH]3)[C@H](C)C[C@H]4C)nc2c1C(=O)O | i | 160* | i | i | i | . | . | . | MrgX1 ag confirm=823%*;HEK293 Ca flux=i;HEK293 Ca counter=i;HEK293 Ca cntr2=158*
CN1C(=O)/C(=C/C=C/c2ccco2)C(=O)NC1=S | i | i | i | i | i | . | . | .
C=C(CC1CC(O)[C@]2(C)OC3CC4OC5C[C@]6(C)O[C@]7(C)CCC8OC9C[C@]%10(C)OC%11C(C)=CC(=O)OC%11CC%10OC9C[C@@H](C)C8OC7CC6O[C@]5(C)C/C=C\C4OC3CC2O1)C(=O)O (stereo partly drawn) | i | i | i | i | i | i | i | i
O=C(O)Cn1cc(/C=C2\C(=O)NC(=O)N(c3ccc(Cl)cc3)C2=O)c2ccccc21 | i | i | i | i | i | . | . | .
